The text below walks through data of ChEMBL document CHEMBL4024790 (J Med Chem, 2018).

The species named for series [1] is Mus musculus. In words: Increase in cGMP level in CD-1 mouse brain hippocampus by immunoassay. It counts as functional. The procedure, abridged:
(§1)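 CD-1 mice given compound; brains fixed by focused microwave irradiation, and cortex, striatum and hippocampus dissected and homogenized in 0.5 N HCl, then centrifuged. cGMP in the supernatant measured by enzyme immunoassay. Unbound brain concentration taken from satellite animals. Dose-response and time-course data combined, and a linear Cbu–cGMP model fitted. The Cbu E50 is the projected Cbu giving a 50% rise in cGMP. Statistics by one-way ANOVA with Fisher's PLSD, p<0.05.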

Series [2] deals with T1, cGMP-dependent 3',5'-cyclic phosphodiesterase (Rattus norvegicus, UniProt Q01062).
T1 sequence (Q01062 whole entry): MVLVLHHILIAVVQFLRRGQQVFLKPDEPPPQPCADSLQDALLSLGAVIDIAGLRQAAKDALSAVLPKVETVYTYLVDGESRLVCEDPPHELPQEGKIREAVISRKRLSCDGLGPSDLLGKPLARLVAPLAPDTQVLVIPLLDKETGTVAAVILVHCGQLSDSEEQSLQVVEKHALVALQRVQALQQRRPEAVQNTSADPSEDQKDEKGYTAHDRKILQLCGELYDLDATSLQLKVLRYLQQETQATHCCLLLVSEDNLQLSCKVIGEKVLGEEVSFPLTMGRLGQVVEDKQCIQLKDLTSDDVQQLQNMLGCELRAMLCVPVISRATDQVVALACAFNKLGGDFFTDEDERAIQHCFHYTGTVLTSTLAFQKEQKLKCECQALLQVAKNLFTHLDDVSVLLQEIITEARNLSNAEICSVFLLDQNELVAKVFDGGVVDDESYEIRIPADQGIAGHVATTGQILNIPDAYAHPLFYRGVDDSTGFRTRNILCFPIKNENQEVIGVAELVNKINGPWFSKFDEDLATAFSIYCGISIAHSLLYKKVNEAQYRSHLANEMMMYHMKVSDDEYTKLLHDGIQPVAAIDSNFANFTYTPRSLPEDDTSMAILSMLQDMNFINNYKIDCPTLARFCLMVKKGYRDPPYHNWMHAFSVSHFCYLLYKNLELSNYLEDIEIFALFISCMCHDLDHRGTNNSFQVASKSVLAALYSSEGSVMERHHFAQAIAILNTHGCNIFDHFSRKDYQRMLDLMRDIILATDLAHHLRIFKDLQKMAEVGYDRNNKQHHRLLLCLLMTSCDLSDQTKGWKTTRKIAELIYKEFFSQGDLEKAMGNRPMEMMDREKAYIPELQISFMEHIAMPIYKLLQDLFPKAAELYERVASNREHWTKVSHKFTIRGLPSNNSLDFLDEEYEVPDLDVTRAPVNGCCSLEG
In words: Displacement of radiolabeled 4-(azetidin-1-yl)-3-[5-[4-(trifluoromethyl)phenyl]-1H-pyrazol-4-yl]-1-(tritritiomethyl)pyrazolo[3,4-d]pyrimidine from PDE2A in rat striatal membranes after 30 mins by liquid scintillation counting method. It is filed as cell membranes, Striatum, Membrane.

Series [3] is described as follows: Drug metabolism in dog hepatocytes assessed as 3-(7-methyl-5-(1-methyl-5-(5-(trifluoromethyl)pyridin-2-yl)-1H-pyrazol-4-yl)imidazo[1,5-f][1,2,4]triazin-4-ylamino)propanoic acid formation at 1 to 50 uM after 1 hr by LC-MS/MS analysis. It counts as ADME, cell-based, Canis lupus familiaris, Hepatocyte. The procedure, abridged: (§2)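 Rat, dog or human liver microsomes or hepatocytes (P450 0.35–0.5 µM final) incubated with compound at 1, 10 or 50 µM in 100 mM phosphate buffer with 1 mM NADP regenerating system, 37°C for 1 h; quenched with 4 volumes acetonitrile, centrifuged, supernatant evaporated, reconstituted in 5% aqueous acetonitrile and analysed by reversed-phase LC.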

Series [4] deals with T2, Cytochrome P450 3A (Homo sapiens, UniProt P08684+P20815+Q9HB55+P24462). In words: Time-dependant inhibition of recombinant human CYP3A. It counts as ADME. The note with it: recombinant enzyme.
The nature of series [5]: 1-octanol/phosphate buffer solution partition coefficient, log D of the compound at pH 7.4 after 1 hr by LC-MS/MS method. It counts as physicochemical.
Series [6] is described as follows: Intrinsic clearance in human hepatocytes. It is filed as ADME, cell-based, Hepatocyte. The note with it: read-out: CLH.
Series [7] in a line: Cmax in beagle dog at 5 mg/kg, po administered via gavage by LC-MS/MS analysis. It counts as ADME, organism-based, Canis lupus familiaris. Set-up: dose 5 mg/kg, route oral. The note with it: in vivo.
The species entered for series [8] is Mus musculus. As to the kind of experiment: Increase in cGMP level in CD-1 mouse brain hippocampus assessed as unbound brain concentration required to show the effect by immunoassay. It counts as functional. The method in brief:
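CD-1 mice dosed SC (solution in 20% SBE-β-CD with 2 molar equivalents 1N HCl, 1 mL/kg); euthanized by focused microwave irradiation of brain; cortex, striatum, hippocampus homogenized in 0.5 N HCl, centrifuged; cyclic nucleotides in supernatant by enzyme immunoassay. Unbound brain exposure from satellite animals; dose-response and time-course data combined with linear model; one-way ANOVA with Fisher's PLSD.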

The nature of series [9]: Drug metabolism in rat hepatocytes assessed as 3-(7-methyl-5-(1-methyl-5-(5-(trifluoromethyl)pyridin-2-yl)-1H-pyrazol-4-yl)imidazo[1,5-f][1,2,4]triazin-4-ylamino)propanoic acid formation at 1 to 50 uM after 1 hr by LC-MS/MS analysis. It counts as ADME, cell-based, Hepatocyte. The procedure, abridged: as §2
Series [10] is described as follows: Passive permeability in RRCK cells. It counts as ADME, cell-based, Canis lupus familiaris, MDCKII-LE. As to conditions: dog, MDCK; read-out: permeability; call rule not given here.
The next series addresses Cytochrome P450 2C9 (Homo sapiens, UniProt P11712). In words: Time-dependant inhibition of recombinant human CYP2C9. It counts as ADME. As to conditions: recombinant enzyme.
A short description of series [11]: Terminal half life in beagle dog at 5 mg/kg, po administered via gavage by LC-MS/MS analysis. It is filed as ADME, organism-based, Canis lupus familiaris. The note with it: in vivo, read-out: beta t1/2 (converted).
A short description of series [12]: Volume of distribution at steady state in Wistar Han rat at 1 mg/kg, iv by LC-MS/MS analysis. It counts as ADME, organism-based. As to conditions: in vivo, read-out: Vdss. The method in brief:
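Male Wistar-Han rats got a single IV dose as a solution in 20% (w/v) sulfobutyl ether β-cyclodextrin with hydrochloric acid, at 1 mL/kg. Blood was drawn into K2EDTA via carotid artery cannula at set times from 2 min to 24 h. Plasma was protein-precipitated with acetonitrile plus internal standard and quantified by LC-MS/MS with positive electrospray, standard curve 0.61 to 625 ng/mL.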

The species named for the next series is Rattus norvegicus. As to the kind of experiment: Cardiotoxicity in rat up to 1 month by microscopic method. It is filed as toxicity.
For another series, the species on record is Canis familiaris. As to the kind of experiment: Toxicity in dog assessed as effect on vasculature up to 1 month by microscopic method. The note with it: in vivo. Set-up: species or system Canis lupus familiaris.
The species entered for series [13] is Mus musculus. As to the kind of experiment: Increase in cGMP level in CD-1 mouse brain hippocampus assessed per nM of unbound brain concentration by immunoassay. It counts as functional. The method in brief: as §1
Series [14] can be described thus: Ratio of unbound brain concentration to unbound plasma concentration in po dosed beagle dog. It is filed as ADME, organism-based, Canis lupus familiaris. The note with it: brain and plasma, read-out: K(p,uu,brain). The procedure, abridged: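 Compound given sc to mice, iv and/or sc to rats, po to dogs and sc to monkeys; sc doses as a solution in 20% SBE-BCD + 2 molar equiv 1N HCl. Plasma, whole brain and CSF taken at matched times from 2 min to 24 h and quantified by LC-MS/MS. Fraction unbound in plasma and brain homogenate (diluted 4-fold, dilution factor 5 applied) by 6 h equilibrium dialysis against phosphate buffer at 37°C.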

The target in series [15] is T2, Cytochrome P450 3A. As to the kind of experiment: Inhibition of recombinant human CYP3A. It counts as ADME. The note with it: recombinant enzyme.
The test system of another series is Liver. As to the kind of experiment: Drug metabolism in human liver microsomes assessed as 3-(7-methyl-5-(1-methyl-5-(5-(trifluoromethyl)pyridin-2-yl)-1H-pyrazol-4-yl)imidazo[1,5-f][1,2,4]triazin-4-ylamino)propanoic acid formation at 1 to 50 uM after 1 hr by LC-MS/MS analysis. It counts as ADME, microsome. The procedure, abridged:
as §2

Sequence of Cytochrome P450 2C9 (P11712 whole entry): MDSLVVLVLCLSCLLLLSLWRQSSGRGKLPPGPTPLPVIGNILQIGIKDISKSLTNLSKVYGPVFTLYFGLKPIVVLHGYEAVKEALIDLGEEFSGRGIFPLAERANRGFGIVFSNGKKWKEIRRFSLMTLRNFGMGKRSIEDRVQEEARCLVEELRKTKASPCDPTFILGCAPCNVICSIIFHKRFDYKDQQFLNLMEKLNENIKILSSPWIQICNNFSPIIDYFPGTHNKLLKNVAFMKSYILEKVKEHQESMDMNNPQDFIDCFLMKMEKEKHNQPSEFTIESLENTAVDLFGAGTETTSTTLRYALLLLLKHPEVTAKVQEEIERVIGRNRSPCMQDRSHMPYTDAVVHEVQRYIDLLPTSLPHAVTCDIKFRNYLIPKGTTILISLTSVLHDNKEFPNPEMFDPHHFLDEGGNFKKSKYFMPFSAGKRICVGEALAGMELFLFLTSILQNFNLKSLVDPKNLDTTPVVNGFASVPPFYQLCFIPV

As for `Cc1nc(-c2cnn(C)c2-c2ccc(C(F)(F)F)cn2)c2c(N3CCC3)ncnn12` [PF-05180999], the Activity entry in the series listed under Mus musculus [1] was “Dose-dependent effect”; in the series filed under Rattus norvegicus it was “Non-Toxic”; in the series filed under Canis familiaris, “Non-Toxic”; in the series listed under Mus musculus [13], 0.43%. Further, affinity in series [2] was put at a Ki of 4.2 nM. The Drug metabolism entry (in [3]; in series [9]; in the series with Liver) was “Metabolite_Detected” throughout. For the same compound, the TDI result at Cytochrome P450 3A [4] and on Cytochrome P450 2C9 was “Not Active” in each case. In addition, the logD at 1 h in [5] is 2.3. Moreover, the CLint scaled in series [6] amounted to 44 mL/min/kg. Besides, the highest level in series [7] (Cmax) was 1770 ng/mL. Besides, the fEC50 in the series filed under Mus musculus [8] amounted to 116.3 nM. Besides, the Papp in series [10] came out at 26 ×10⁻⁶ cm/s. The half-life in series [11] was 246 min. Further, the Vd in series [12] came to 3.94 L/kg. Moreover, the Kp uu in series [14] was 0.58. Further, the “inhibition (INH)” value on Cytochrome P450 3A [15] is reported as “Not Active”.
